According to ChEMBL document CHEMBL1806394, “Synthesis, in vitro evaluation and molecular docking studies of new triazole derivatives as antifungal agents” (2011):
≈ marks a conversion by molar mass, not a printed value.

Columns and labels:
Type in all cases: functional
[1] = tested on: Candida albicans; test: Antifungal activity against Candida albicans SC5314 by micro-broth dilution method
In short: (§1)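 MIC80 determined by broth microdilution following NCCLS methods. C. albicans SC5314 and Y0109 and C. neoformans BLS108 served as quality-control strains and were included in every assay. Fluconazole, itraconazole, voriconazole and amphotericin B were run as positive controls.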

[2] = tested on: Aspergillus fumigatus; test: Antifungal activity against Aspergillus fumigatus by micro-broth dilution method; in short: as §1
[3] = tested on: Candida parapsilosis; test: Antifungal activity against Candida parapsilosis by micro-broth dilution method; conditions: Lodderomyces parapsilosis; in short: as §1
[4] = tested on: Candida albicans; test: Antifungal activity against Candida albicans Y0109 by micro-broth dilution method; in short: as §1
[5] = tested on: Kluyveromyces marxianus; test: Antifungal activity against Candida kefyr by micro-broth dilution method
[6] = tested on: Trichophyton rubrum; test: Antifungal activity against Trichophyton rubrum by micro-broth dilution method; in short: as §1
[7] = tested on: Candida tropicalis; test: Antifungal activity against Candida tropicalis by micro-broth dilution method; in short: as §1
[8] = tested on: Cryptococcus neoformans; test: Antifungal activity against Cryptococcus neoformans BLS108 by micro-broth dilution method; in short: as §1

## C[C@@H]1[C@H](O)[C@@H](C)/C=C/C=C/C=C/C=C/C=C/C=C/C=C/[C@H](O[C@@H]2O[C@H](C)[C@@H](O)[C@H](N)[C@@H]2O)C[C@@H]2O[C@](O)(C[C@@H](O)C[C@@H](O)[C@H](O)CC[C@@H](O)C[C@@H](O)CC(=O)O[C@H]1C)C[C@H](O)[C@H]2C(=O)O [AMPHOTERICIN B]
[1]
  MIC80: 0.25 µg/mL (≈ 0.271 µM)
[2]
  MIC80: 1 µg/mL (≈ 1.08 µM)
[3]
  MIC80: 0.25 µg/mL (≈ 0.271 µM)
[4]
  MIC80: 0.25 µg/mL (≈ 0.271 µM)
[5]
  MIC80: 0.25 µg/mL (≈ 0.271 µM)
[6]
  MIC80: 4 µg/mL (≈ 4.33 µM)
[7]
  MIC80: 1 µg/mL (≈ 1.08 µM)
[8]
  MIC80: 1 µg/mL (≈ 1.08 µM)

## O=C(Nc1ccc(-n2cnn(CC(O)(Cn3cncn3)c3ccc(F)cc3F)c2=O)cc1)c1ccccc1F (single isomer, unassigned)
[1]
  MIC80: 0.0625 µg/mL (≈ 0.117 µM)
[2]
  MIC80: > 64 µg/mL
[3]
  MIC80: 0.0156 µg/mL (≈ 0.0291 µM)
[4]
  MIC80: 4 µg/mL (≈ 7.47 µM)
[5]
  MIC80: 1 µg/mL (≈ 1.87 µM)
[6]
  MIC80: 16 µg/mL (≈ 29.9 µM)
[7]
  MIC80: 0.0625 µg/mL (≈ 0.117 µM)
[8]
  MIC80: 64 µg/mL (≈ 120 µM)

## O=C(/C=C/c1ccc(Br)cc1)Nc1ccc(-n2cnn(CC(O)(Cn3cncn3)c3ccc(F)cc3F)c2=O)cc1 (single isomer, unassigned)
[1]
  MIC80: 1 µg/mL (≈ 1.61 µM)
[2]
  MIC80: > 64 µg/mL
[3]
  MIC80: 1 µg/mL (≈ 1.61 µM)
[4]
  MIC80: 4 µg/mL (≈ 6.43 µM)
[5]
  MIC80: > 64 µg/mL
[6]
  MIC80: > 64 µg/mL
[7]
  MIC80: > 64 µg/mL
[8]
  MIC80: > 64 µg/mL

## N#Cc1cccc(/C=C/C(=O)Nc2ccc(-n3cnn(CC(O)(Cn4cncn4)c4ccc(F)cc4F)c3=O)cc2)c1 (single isomer, unassigned)
[1]
  MIC80: 16 µg/mL (≈ 28.1 µM)
[2]
  MIC80: > 64 µg/mL
[3]
  MIC80: 16 µg/mL (≈ 28.1 µM)
[4]
  MIC80: 16 µg/mL (≈ 28.1 µM)
[5]
  MIC80: > 64 µg/mL
[6]
  MIC80: > 64 µg/mL
[7]
  MIC80: 64 µg/mL (≈ 113 µM)
[8]
  MIC80: > 64 µg/mL

## CCCCCc1ccc(C(=O)Nc2ccc(-n3cnn(CC(O)(Cn4cncn4)c4ccc(F)cc4F)c3=O)cc2)cc1 (single isomer, unassigned)
[1]
  MIC80: 4 µg/mL (≈ 6.81 µM)
[2]
  MIC80: > 64 µg/mL
[3]
  MIC80: > 64 µg/mL
[4]
  MIC80: > 64 µg/mL
[5]
  MIC80: > 64 µg/mL
[6]
  MIC80: > 64 µg/mL
[7]
  MIC80: > 64 µg/mL
[8]
  MIC80: > 64 µg/mL

## CCC(C)n1ncn(-c2ccc(N3CCN(c4ccc(OCC5COC(Cn6cncn6)(c6ccc(Cl)cc6Cl)O5)cc4)CC3)cc2)c1=O (configuration not stated) [ITRACONAZOLE]
[1]
  MIC80: 0.0625 µg/mL (≈ 0.0886 µM)
[2]
  MIC80: 0.0625 µg/mL (≈ 0.0886 µM)
[3]
  MIC80: 0.0625 µg/mL (≈ 0.0886 µM)
[4]
  MIC80: 0.0625 µg/mL (≈ 0.0886 µM)
[5]
  MIC80: 0.0625 µg/mL (≈ 0.0886 µM)
[6]
  MIC80: 0.0625 µg/mL (≈ 0.0886 µM)
[7]
  MIC80: 0.0625 µg/mL (≈ 0.0886 µM)
[8]
  MIC80: 0.0625 µg/mL (≈ 0.0886 µM)

## C[C@@H](c1ncncc1F)[C@](O)(Cn1cncn1)c1ccc(F)cc1F [VORICONAZOLE]
[1]
  MIC80: 0.0039 µg/mL (≈ 0.0112 µM)
[2]
  MIC80: 0.0039 µg/mL (≈ 0.0112 µM)
[3]
  MIC80: 0.0039 µg/mL (≈ 0.0112 µM)
[4]
  MIC80: 0.0039 µg/mL (≈ 0.0112 µM)
[5]
  MIC80: 0.0039 µg/mL (≈ 0.0112 µM)
[6]
  MIC80: 0.0156 µg/mL (≈ 0.0447 µM)
[7]
  MIC80: 0.0039 µg/mL (≈ 0.0112 µM)
[8]
  MIC80: 0.0039 µg/mL (≈ 0.0112 µM)

## CC(C)(C)c1ccc(C(=O)Nc2ccc(-n3cnn(CC(O)(Cn4cncn4)c4ccc(F)cc4F)c3=O)cc2)cc1 (single isomer, unassigned)
[1]
  MIC80: 0.0625 µg/mL (≈ 0.109 µM)
[2]
  MIC80: > 64 µg/mL
[3]
  MIC80: 0.0625 µg/mL (≈ 0.109 µM)
[4]
  MIC80: 1 µg/mL (≈ 1.74 µM)
[5]
  MIC80: > 64 µg/mL
[6]
  MIC80: 4 µg/mL (≈ 6.97 µM)
[7]
  MIC80: 0.25 µg/mL (≈ 0.436 µM)
[8]
  MIC80: 64 µg/mL (≈ 112 µM)

## Cc1cccc(C(=O)Nc2ccc(-n3cnn(CC(O)(Cn4cncn4)c4ccc(F)cc4F)c3=O)cc2)c1 (single isomer, unassigned)
[1]
  MIC80: 0.0625 µg/mL (≈ 0.118 µM)
[2]
  MIC80: > 64 µg/mL
[3]
  MIC80: 0.0625 µg/mL (≈ 0.118 µM)
[4]
  MIC80: 0.0625 µg/mL (≈ 0.118 µM)
[5]
  MIC80: > 64 µg/mL
[6]
  MIC80: > 64 µg/mL
[7]
  MIC80: 1 µg/mL (≈ 1.88 µM)
[8]
  MIC80: > 64 µg/mL

## COc1ccc(C(=O)Nc2ccc(-n3cnn(CC(O)(Cn4cncn4)c4ccc(F)cc4F)c3=O)cc2)cc1 (single isomer, unassigned)
[1]
  MIC80: 1 µg/mL (≈ 1.83 µM)
[2]
  MIC80: > 64 µg/mL
[3]
  MIC80: 1 µg/mL (≈ 1.83 µM)
[4]
  MIC80: 1 µg/mL (≈ 1.83 µM)
[5]
  MIC80: 16 µg/mL (≈ 29.2 µM)
[6]
  MIC80: > 64 µg/mL
[7]
  MIC80: 4 µg/mL (≈ 7.31 µM)
[8]
  MIC80: > 64 µg/mL

## O=C(Nc1ccc(-n2cnn(CC(O)(Cn3cncn3)c3ccc(F)cc3F)c2=O)cc1)c1ccc(Cl)cc1Cl (single isomer, unassigned)
[1]
  MIC80: 0.0625 µg/mL (≈ 0.107 µM)
[2]
  MIC80: > 64 µg/mL
[3]
  MIC80: 0.0156 µg/mL (≈ 0.0266 µM)
[4]
  MIC80: 0.0625 µg/mL (≈ 0.107 µM)
[5]
  MIC80: 4 µg/mL (≈ 6.82 µM)
[6]
  MIC80: > 64 µg/mL
[7]
  MIC80: 0.25 µg/mL (≈ 0.426 µM)
[8]
  MIC80: > 64 µg/mL

## COc1ccc(OC)c(/C=C/C(=O)Nc2ccc(-n3cnn(CC(O)(Cn4cncn4)c4ccc(F)cc4F)c3=O)cc2)c1 (single isomer, unassigned)
[1]
  MIC80: 1 µg/mL (≈ 1.66 µM)
[2]
  MIC80: > 64 µg/mL
[3]
  MIC80: 1 µg/mL (≈ 1.66 µM)
[4]
  MIC80: 16 µg/mL (≈ 26.5 µM)
[5]
  MIC80: > 64 µg/mL
[6]
  MIC80: > 64 µg/mL
[7]
  MIC80: > 64 µg/mL
[8]
  MIC80: > 64 µg/mL

## O=C(/C=C/c1ccccc1F)Nc1ccc(-n2cnn(CC(O)(Cn3cncn3)c3ccc(F)cc3F)c2=O)cc1 (single isomer, unassigned)
[1]
  MIC80: 1 µg/mL (≈ 1.78 µM)
[2]
  MIC80: > 64 µg/mL
[3]
  MIC80: 4 µg/mL (≈ 7.12 µM)
[4]
  MIC80: 1 µg/mL (≈ 1.78 µM)
[5]
  MIC80: > 64 µg/mL
[6]
  MIC80: > 64 µg/mL
[7]
  MIC80: 4 µg/mL (≈ 7.12 µM)
[8]
  MIC80: > 64 µg/mL

## COc1ccc(/C=C/C(=O)Nc2ccc(-n3cnn(CC(O)(Cn4cncn4)c4ccc(F)cc4F)c3=O)cc2)cc1 (single isomer, unassigned)
[1]
  MIC80: 4 µg/mL (≈ 6.97 µM)
[2]
  MIC80: > 64 µg/mL
[3]
  MIC80: > 64 µg/mL
[4]
  MIC80: > 64 µg/mL
[5]
  MIC80: > 64 µg/mL
[6]
  MIC80: > 64 µg/mL
[7]
  MIC80: > 64 µg/mL
[8]
  MIC80: > 64 µg/mL

## O=C(Nc1ccc(-n2cnn(CC(O)(Cn3cncn3)c3ccc(F)cc3F)c2=O)cc1)c1cccc(Br)c1 (single isomer, unassigned)
[1]
  MIC80: 4 µg/mL (≈ 6.71 µM)
[2]
  MIC80: > 64 µg/mL
[3]
  MIC80: 16 µg/mL (≈ 26.8 µM)
[4]
  MIC80: 16 µg/mL (≈ 26.8 µM)
[5]
  MIC80: 64 µg/mL (≈ 107 µM)
[6]
  MIC80: > 64 µg/mL
[7]
  MIC80: 16 µg/mL (≈ 26.8 µM)
[8]
  MIC80: > 64 µg/mL

## CC(C)c1ccc(C(=O)Nc2ccc(-n3cnn(CC(O)(Cn4cncn4)c4ccc(F)cc4F)c3=O)cc2)cc1 (single isomer, unassigned)
[1]
  MIC80: 4 µg/mL (≈ 7.15 µM)
[2]
  MIC80: > 64 µg/mL
[3]
  MIC80: 4 µg/mL (≈ 7.15 µM)
[4]
  MIC80: 4 µg/mL (≈ 7.15 µM)
[5]
  MIC80: > 64 µg/mL
[6]
  MIC80: > 64 µg/mL
[7]
  MIC80: 4 µg/mL (≈ 7.15 µM)
[8]
  MIC80: > 64 µg/mL

## O=C(/C=C/c1cccc(F)c1)Nc1ccc(-n2cnn(CC(O)(Cn3cncn3)c3ccc(F)cc3F)c2=O)cc1 (single isomer, unassigned)
[1]
  MIC80: 16 µg/mL (≈ 28.5 µM)
[2]
  MIC80: > 64 µg/mL
[3]
  MIC80: 16 µg/mL (≈ 28.5 µM)
[4]
  MIC80: 16 µg/mL (≈ 28.5 µM)
[5]
  MIC80: > 64 µg/mL
[6]
  MIC80: > 64 µg/mL
[7]
  MIC80: > 64 µg/mL
[8]
  MIC80: > 64 µg/mL

## O=C(Nc1ccc(-n2cnn(CC(O)(Cn3cncn3)c3ccc(F)cc3F)c2=O)cc1)c1cccc(Cl)c1 (single isomer, unassigned)
[1]
  MIC80: 0.00024 µg/mL (≈ 0.000435 µM)
[2]
  MIC80: > 64 µg/mL
[3]
  MIC80: 0.00024 µg/mL (≈ 0.000435 µM)
[4]
  MIC80: 0.00024 µg/mL (≈ 0.000435 µM)
[5]
  MIC80: 4 µg/mL (≈ 7.25 µM)
[6]
  MIC80: > 64 µg/mL
[7]
  MIC80: 1 µg/mL (≈ 1.81 µM)
[8]
  MIC80: 16 µg/mL (≈ 29 µM)

## COc1ccc(/C=C/C(=O)Nc2ccc(-n3cnn(CC(O)(Cn4cncn4)c4ccc(F)cc4F)c3=O)cc2)cc1OC (single isomer, unassigned)
[1]
  MIC80: 1 µg/mL (≈ 1.66 µM)
[2]
  MIC80: > 64 µg/mL
[3]
  MIC80: 4 µg/mL (≈ 6.63 µM)
[4]
  MIC80: 1 µg/mL (≈ 1.66 µM)
[5]
  MIC80: > 64 µg/mL
[6]
  MIC80: > 64 µg/mL
[7]
  MIC80: 1 µg/mL (≈ 1.66 µM)
[8]
  MIC80: > 64 µg/mL
